# Assay outcomes: PubChem, several laboratories
# Only some compounds are listed: those with a hit (about 2.2% of all), similar ones and a draw of the others.
# VIM-2 inhibitor: VIM-2 metallo-beta-lactamase inhibitors, primary screen, biochemical, epi-absorbance readout, Pseudomonas aeruginosa enzyme; AID 1527, 2009; actives 0.89% (n = 290,000); purified VIM-2, nitrocefin hydrolysis, epi-absorbance fluorescence; inhibition, % at 5.6 µM;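 active = inhibition above the mean of all tested compounds plus 3 SD, cutoff set per screening run, cut at about 7.5% in these data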;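 note: red hydrolysis product quenches plate fluorescence so inhibitors raise well fluorescence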
# PHOSPHO1 block: PubChem AID 1565. recombinant PHOSPHO1, absorbance phosphatase assay. Phosphoethanolamine/phosphocholine phosphatase (Homo sapiens), Q8TCT1. actives 1.1% (n = 290,000). inhibition, % at 13.3 µM; in the data active = inhibition above about 60%
# Target sequence (Q8TCT1 whole entry, looked up): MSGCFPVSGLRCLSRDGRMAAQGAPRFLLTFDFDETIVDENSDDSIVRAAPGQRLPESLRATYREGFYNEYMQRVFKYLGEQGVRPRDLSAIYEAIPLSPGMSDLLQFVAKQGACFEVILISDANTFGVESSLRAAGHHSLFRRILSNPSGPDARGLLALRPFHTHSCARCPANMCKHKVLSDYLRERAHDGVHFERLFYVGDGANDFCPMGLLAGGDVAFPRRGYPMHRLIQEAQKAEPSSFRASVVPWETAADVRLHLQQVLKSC
# PvdQ acylase: P. aeruginosa PvdQ acylase inhibitors, primary screen, biochemical, fluorescence, plate reader and imaging, single point. PvdQ acylase [Pseudomonas aeruginosa LESB58]. purified PvdQ acylase. inhibition, % at 10 µM. actives 0.063% (n = 340,000). AID 488965, 2010; in the data active = inhibition above about 30%, passing the limit was not always enough
# IMP-1 inh-1: IMP-1 metallo-beta-lactamase inhibitors, primary screen, biochemical, epi-absorbance readout, Pseudomonas aeruginosa enzyme. purified IMP-1, nitrocefin hydrolysis, epi-absorbance fluorescence. actives 0.45% (n = 290,000). inhibition, % at 5.6 µM. metallo-beta-lactamase IMP-1 (Pseudomonas aeruginosa). AID 1556, 2009;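 active = inhibition above the mean plus 3 SD of all compounds in the same screening run, cut at about 4.5% in these data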
#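 Material – recombinant IMP-1 enzyme, purified · Amount – IMP-1 0.2 nM before substrate addition · Medium – HEPES buffer pH 7.1 with ZnSO4 and Brij 35 · Timing – 25 °C, 15 min preincubation, 25 min reaction · Measured by – plate fluorescence quenching by hydrolysis product, ex 480/em 530 nm · Read-out – percent enzyme inhibition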
# Yeast superoxide: reduction of superoxide in aged yeast, primary screen, HTS | superoxide response (% of plate mean), % at 10 µM | actives 0.18% (n = 330,000) | AID 2690, 2010 | S. cerevisiae aged cells, superoxide DHE fluorescence; stronger effect = lower value;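 active = superoxide response under a set limit, about three screen SD below normal, cut at about 65% in these data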;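 note: yeast aged for seven days with compound at 30 °C before DHE staining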
# IMP-1 inh-2: IMP-1 metallo-beta-lactamase inhibitors, confirmation, selectivity assay for selective VIM-2 inhibitor project, biochemical, epi-absorbance readout, triplicate; shares compounds with VIM-2 inhibitor; purified IMP-1, nitrocefin hydrolysis, epi-absorbance fluorescence; inhibition, % at 5.6 µM; 1,300 tested, under 10 active; call rule not given here
# VIM-2 FRET ctr: VIM-2 inhibitors in FRET format, confirmation, artefact control for selective VIM-2 inhibitor project, biochemical, epi-absorbance artifact exclusion. shares compounds with VIM-2 inhibitor. purified VIM-2, CCF2 FRET substrate hydrolysis. inhibition, % at 5.6 µM. actives 23% (n = 1,300). AID 1857, 2009;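 active = inhibition above the mean of all tested compounds plus 3 SD, cut at about 19% in these data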
# TEM-1 inh: TEM-1 serine beta-lactamase inhibitors, counter-screen for VIM-2 inhibitor project, biochemical, epi-absorbance, HTS; shares compounds with VIM-2 inhibitor; Purified TEM-1, nitrocefin hydrolysis, epi-absorbance fluorescence; inhibition, % at 5.6 µM; actives 3% (n = 1,300); AID 1866, 2009;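 active = inhibition above that campaign's mean inhibition plus 3 SD, cut at about 0.46% in these data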
# Target sequence (P62593 whole entry, looked up): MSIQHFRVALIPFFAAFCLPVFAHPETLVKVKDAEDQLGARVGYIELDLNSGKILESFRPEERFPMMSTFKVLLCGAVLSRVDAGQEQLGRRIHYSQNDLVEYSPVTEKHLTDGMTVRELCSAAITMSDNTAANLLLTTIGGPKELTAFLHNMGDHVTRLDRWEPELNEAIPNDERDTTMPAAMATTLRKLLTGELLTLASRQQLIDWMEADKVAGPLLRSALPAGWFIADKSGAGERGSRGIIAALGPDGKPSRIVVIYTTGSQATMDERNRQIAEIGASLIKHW
# VIM-2 confirm 2: VIM-2 metallo-beta-lactamase inhibitors, confirmation, biochemical, epi-absorbance, hits shared with IMP-1 screen. inhibition, % at 5.6 µM. AID 2187, 2009. purified VIM-2, nitrocefin hydrolysis. shares compounds with VIM-2 inhibitor. actives 96% (n = 1,300);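 active = inhibition of the VIM-2 beta-lactamase enzyme above about 11% from the earlier first-round screen, limit read from the data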
# A number is an active result; – = inactive; · = not tested or not shown.
SMILES,VIM-2 inhibitor,PHOSPHO1 block,PvdQ acylase,IMP-1 inh-1,Yeast superoxide,IMP-1 inh-2,VIM-2 FRET ctr,TEM-1 inh,VIM-2 confirm 2
Cc1c(Cc2ccccc2)c(=O)oc2c(C)c(OCC(=O)N3CCC(C(=O)O)CC3)ccc12,–,–,–,–,–,·,·,·,·
CC(Oc1cc2oc(=O)c3c(c2cc1Cl)CCC3)C(=O)NCCN1CCOCC1 (configuration not stated),13,–,–,–,–,–,–,–,23
Cc1cc(OCC(=O)NCCCN2CCOCC2)c2c(C)c(C)c(=O)oc2c1,26.2,–,–,–,–,–,–,–,36.4
O=C(O)C(C(=O)O)=C1C2CC3CC(C2)CC1C3,39,–,–,–,–,–,64,–,48
C[C@H](CO)N1C[C@H](C)[C@@H](CN(C)Cc2ccc(Cl)c(Cl)c2)Oc2c(NS(=O)(=O)c3cccs3)cccc2C1=O,·,·,–,·,–,·,·,·,·
CCCCCCOc1ccc(NC(=O)CC2C(=O)N(CC)C(=S)N2Cc2ccco2)cc1 (configuration not stated),–,–,–,–,–,·,·,·,·
CCn1c(COc2ccccc2C)nnc1SCC(=O)CC(=O)Nc1ccccc1OC,–,–,–,–,–,·,·,·,·
C=CCCCCCCCCC(=O)Nc1ncccn1,–,–,–,–,–,·,·,·,·
COc1cccc(CN2CCN(Cc3nc(C(C)C)cs3)CC2CCO)c1 (configuration not stated),–,–,–,–,–,·,·,·,·
COc1ccc(C#Cc2ccc3c(c2)c(=O)c2ccccc2n3C)cc1,15,–,–,–,–,–,–,–,14
Cc1cc(OCC(=O)Nc2ccc(CN3CCOCC3)cc2)c2c(C)c(C)c(=O)oc2c1,32.9,–,–,–,–,–,–,–,40.3
CCCc1[nH]nc2c1C1(CCN(C(=O)OCc3ccccc3)CC1)C(C#N)=C(N)O2,18,–,–,–,–,–,22,0.5,–
CC1CCC(NC(=O)CSc2nnc(-c3cccnc3)o2)CC1 (configuration not stated),·,·,–,·,–,·,·,·,·
CC1CCCC2(C1)NC(=S)N(c1ccccc1)N2 (configuration not stated),–,–,–,–,–,·,·,·,·
Cc1ccc(C2(C)NC(=O)N(Cc3c(C)noc3C)C2=O)cc1 (configuration not stated),–,–,–,–,–,·,·,·,·
COc1ccc(C2=Nn3c(nnc3-c3ccncc3)SC2)cc1,21,–,–,–,–,–,–,–,42
Cc1cc(C)c2nc(-c3ccncc3)cc(C(=O)N3CCN(Cc4ccccc4Cl)CC3)c2c1,–,–,–,–,–,·,·,·,·
CCC1CCCCN1CCCNC(=O)c1ccc2c(c1)c(C)c(C)n2C (configuration not stated),–,–,–,–,–,·,·,·,·
CCC[C@H](CN[C@@H](CNC)[C@H](C)O)NCCc1ccc(OC)cc1,–,–,–,–,–,·,·,·,·
CCOc1ccc(Nc2ccnc3cc(Cl)ccc23)cc1,–,–,–,–,–,·,·,·,·
COC(=O)C1(Cc2ccc3c(c2)CCC3)Cc2ccc3c(c2C1=O)CCC3 (configuration not stated),·,·,–,·,·,·,·,·,·
Cc1cccc(COCCN2CCN(S(=O)(=O)c3ccccc3)CCC2=O)c1,·,–,–,·,–,·,·,·,·
Oc1c(Br)cc(/C=N/n2c(-c3ccccc3)n[nH]c2=S)cc1Br,26.8,–,–,–,–,–,49.8,–,38.7
Cc1cc(=O)oc2c3c(cc(OCC(=O)N[C@@H](Cc4ccccc4)C(=O)O)c12)OC(C)(C)CC3,21.8,–,–,–,–,–,40.0,–,25.1
S=c1[nH]nc(-c2ccccc2)n1C1C=CCCC1 (configuration not stated),14.7,91.5,–,–,–,–,44.0,–,25.9
SMILES,VIM-2 inhibitor,PHOSPHO1 block,PvdQ acylase,IMP-1 inh-1,Yeast superoxide,IMP-1 inh-2,VIM-2 FRET ctr,TEM-1 inh,VIM-2 confirm 2
O=C(CSc1nnc(NC(=O)c2ccccc2[N+](=O)[O-])s1)NCc1ccco1,41,–,–,–,–,–,64,–,46
CC(Oc1cc2oc(=O)c3c(c2cc1Cl)CCC3)C(=O)NCCCn1ccnc1 (configuration not stated),28,–,–,–,–,–,–,2.3,40
CCc1cc(=O)oc2c3c(cc(OCC(=O)NCc4ccncc4)c12)OC(C)(C)CC3,15.5,–,–,–,–,–,–,–,27.2
CCN(CC)C(=O)c1sc(NC(=O)c2ccc(C)c([N+](=O)[O-])c2)c(C#N)c1C,–,–,–,–,–,·,·,·,·
CC1CCCCN1C(=O)COC(=O)c1ccc(=O)n(Cc2ccccc2)n1 (configuration not stated),·,·,–,·,–,·,·,·,·
Cc1sc2ncn(CCn3cnc4sc(C)c(C)c4c3=O)c(=O)c2c1C,–,–,–,–,–,·,·,·,·
c1cncc(Nc2nc(-c3ccncc3)cs2)c1,16.0,–,–,–,–,–,–,–,38.2
CC1CC(C)CN(CCCNS(=O)(=O)c2ccc3c(c2)CCN3C(=O)C2CC2)C1 (configuration not stated),12,–,–,–,–,–,–,–,8.9
CC1CC(C)CN(C(=O)COC(=O)c2ccc(S(=O)(=O)N(C)c3ccccc3)cc2)C1 (configuration not stated),·,·,–,·,–,·,·,·,·
CCCNC(=O)Cn1c(=O)/c(=C/c2ccc(-c3ccc([N+](=O)[O-])cc3)o2)s/c1=C\C(=O)C(C)(C)C,·,·,–,·,·,·,·,·,·
CN1C(=O)C2(N=c3ccccc3=N2)c2ccccc21,19,–,–,–,–,–,–,–,34
CCc1nc(Nc2ccc(N3CCN(C(C)=O)CC3)cc2)c2oc3ccccc3c2n1,82,–,–,–,–,–,–,–,84
O=C(NCCCn1ccnc1)c1nn2c(C(F)(F)F)cc(-c3ccccc3)nc2c1Cl,27.1,–,51.1,–,–,–,–,–,52.5
Cc1nccn1CCCNC(=O)C1CCC(=O)N(Cc2ccccc2F)C1 (configuration not stated),–,–,–,–,–,·,·,·,·
COc1cc(OC)c(Nc2cc(C)nc3nc(C)nn23)cc1Cl,34.9,–,–,–,–,–,–,–,43.6
COc1ccc(N2CCN(C(=O)CN(c3cccc(Br)c3)S(C)(=O)=O)CC2)cc1,–,–,–,–,–,·,·,·,·
c1ccc(CSc2nc3ccccc3[nH]2)cc1,–,–,–,–,–,·,·,·,·
